Activity calls are given as the source filed them. The rule behind the calls is not given here.
Experiments:
[1] = target: Ribosomal protein S6 kinase alpha-3 (Homo sapiens, UniProt P51812); assay: Inhibition of human RSK2 assessed as remaining activity at 10 uM in presence of ATP by radiometric kinase assay relative to control
[2] = target: Dual specificity protein kinase CLK2 (Homo sapiens, UniProt P49760); assay: Inhibition of human CLK2 at 10 uM in presence of ATP by radiometric kinase assay relative to control
[3] = target: T1, Ribosomal protein S6 kinase alpha-1 (Homo sapiens, UniProt Q15418); assay: Inhibition of human RSK1 assessed as remaining activity at 10 uM in presence of ATP by radiometric kinase assay relative to control
T1 sequence (Q15418 whole entry): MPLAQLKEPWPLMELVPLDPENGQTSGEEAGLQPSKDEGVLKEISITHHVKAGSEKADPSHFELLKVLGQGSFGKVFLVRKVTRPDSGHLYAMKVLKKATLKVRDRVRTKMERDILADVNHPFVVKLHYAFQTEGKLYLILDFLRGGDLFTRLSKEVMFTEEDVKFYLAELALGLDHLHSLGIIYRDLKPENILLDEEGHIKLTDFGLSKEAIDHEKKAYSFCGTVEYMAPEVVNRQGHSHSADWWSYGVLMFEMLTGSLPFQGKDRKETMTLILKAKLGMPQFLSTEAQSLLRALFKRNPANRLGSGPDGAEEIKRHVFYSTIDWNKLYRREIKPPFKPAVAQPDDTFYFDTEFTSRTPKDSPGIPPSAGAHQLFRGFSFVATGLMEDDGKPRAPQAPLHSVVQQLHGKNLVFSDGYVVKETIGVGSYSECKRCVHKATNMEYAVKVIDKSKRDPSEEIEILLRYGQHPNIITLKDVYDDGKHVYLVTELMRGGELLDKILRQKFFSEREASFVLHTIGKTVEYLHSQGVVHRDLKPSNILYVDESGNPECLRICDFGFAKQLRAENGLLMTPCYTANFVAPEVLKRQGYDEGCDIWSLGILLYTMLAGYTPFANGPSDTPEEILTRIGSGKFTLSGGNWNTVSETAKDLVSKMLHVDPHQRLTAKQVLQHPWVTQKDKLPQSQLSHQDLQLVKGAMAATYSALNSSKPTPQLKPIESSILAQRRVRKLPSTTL

[4] = Toxicity in CRTac:Ncr-Fox1 mouse xenografted with human HT-29 cells assessed as body weight at 150 mg/kg, po administered for 10 days in presence of irinotecan relative to control; format: organism-based; settings: in vivo, 240 h, time 10 day
[5] = Toxicity in Emu-Myc driven transgenic mouse transplant model of B-cell lymphoma assessed as increase in weight of spleen at 150 mg/kg, po administered for 9 days; format: organism-based; settings: in vivo, 216 h, time 9 day
[6] = target: Testis-specific serine/threonine-protein kinase 1 (Homo sapiens) (UniProt Q9BXA7); assay: Inhibition of human TSSK1 assessed as remaining activity at 10 uM in presence of ATP by radiometric kinase assay relative to control
[7] = target: Mitogen-activated protein kinase 1 (Homo sapiens) (UniProt P28482); assay: Inhibition of human ERK2 assessed as remaining activity at 10 uM in presence of ATP by radiometric kinase assay relative to control
Chain of Mitogen-activated protein kinase 1 (Homo sapiens) (P28482 whole entry): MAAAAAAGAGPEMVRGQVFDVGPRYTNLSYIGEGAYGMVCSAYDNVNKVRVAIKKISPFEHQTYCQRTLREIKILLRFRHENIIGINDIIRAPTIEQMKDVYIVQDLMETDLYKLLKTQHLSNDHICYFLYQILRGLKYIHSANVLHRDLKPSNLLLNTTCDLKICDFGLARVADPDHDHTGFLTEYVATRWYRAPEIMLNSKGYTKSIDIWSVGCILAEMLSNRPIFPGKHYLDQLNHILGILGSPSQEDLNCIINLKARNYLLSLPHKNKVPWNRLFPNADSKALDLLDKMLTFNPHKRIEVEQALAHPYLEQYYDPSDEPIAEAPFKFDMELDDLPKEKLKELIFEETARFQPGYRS

[8] = target: Casein kinase 2 (Homo sapiens) (UniProt P67870+P68400+P19784+Q8NEV1); assay: Inhibition of human CK2 assessed as remaining activity at 10 uM in presence of ATP by radiometric kinase assay relative to control; format: protein assay
Mus musculus [9] = assay: In vivo inhibition of CHK1 in CRTac:Ncr-Fox1 athymic mouse xenografted with human Calu-6 cells assessed as enhanced phosphorylation CHK1 at […] on 150 mg/kg, po in presence of gemcitabine and carboplatin by Western blotting analysis; format: functional, organism-based
Summary of the method: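 Female CRTac:Ncr-Fox1(nu) athymic mice carried s.c. Calu6 xenografts. Tumors were taken 6h after the last inhibitor dose, lysed in CHAPS buffer, and immunoblotted with GAPDH as loading control.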

[10] = target: Ephrin type-B receptor 2 (Homo sapiens) (UniProt P29323); assay: Inhibition of human EPH-B2 assessed as remaining activity at 10 uM in presence of ATP by radiometric kinase assay relative to control
[11] = target: cAMP-dependent protein kinase (PKA) (Homo sapiens) (UniProt P22694+P17612+P22612); assay: Inhibition of human PKA assessed as remaining activity at 10 uM in presence of ATP by radiometric kinase assay relative to control; format: protein assay
[12] = target: Serine/threonine-protein kinase MARK2 (Homo sapiens) (UniProt Q7KZI7); assay: Inhibition of human MARK2 assessed as remaining activity at 10 uM in presence of ATP by radiometric kinase assay relative to control
Chain of Serine/threonine-protein kinase MARK2 (Homo sapiens) (Q7KZI7 whole entry): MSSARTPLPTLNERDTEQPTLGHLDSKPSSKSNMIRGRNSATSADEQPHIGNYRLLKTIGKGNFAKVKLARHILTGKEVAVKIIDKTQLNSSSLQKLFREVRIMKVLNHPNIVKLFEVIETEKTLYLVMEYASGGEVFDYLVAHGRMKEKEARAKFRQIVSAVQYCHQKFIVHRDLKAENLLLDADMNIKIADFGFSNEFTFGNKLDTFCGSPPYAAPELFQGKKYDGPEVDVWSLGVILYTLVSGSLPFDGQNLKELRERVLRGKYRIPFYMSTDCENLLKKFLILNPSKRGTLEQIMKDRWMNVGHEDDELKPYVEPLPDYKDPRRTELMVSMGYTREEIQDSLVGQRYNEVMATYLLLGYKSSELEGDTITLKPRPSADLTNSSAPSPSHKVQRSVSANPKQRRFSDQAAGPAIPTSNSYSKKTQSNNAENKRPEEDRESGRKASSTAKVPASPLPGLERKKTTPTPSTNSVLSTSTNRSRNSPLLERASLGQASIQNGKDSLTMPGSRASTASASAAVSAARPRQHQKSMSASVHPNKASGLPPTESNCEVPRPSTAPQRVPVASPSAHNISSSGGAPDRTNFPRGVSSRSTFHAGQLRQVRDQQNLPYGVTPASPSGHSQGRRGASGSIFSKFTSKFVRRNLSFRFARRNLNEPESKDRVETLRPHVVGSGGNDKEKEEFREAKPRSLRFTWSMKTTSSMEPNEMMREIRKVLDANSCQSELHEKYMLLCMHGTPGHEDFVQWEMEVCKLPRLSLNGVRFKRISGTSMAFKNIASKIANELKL

HT-29 = assay: Induction of cell cycle arrest in human HT-29 cells assessed as accumulation of cells at S phase at 0.5 uM incubated for 24 hrs by BrdU and PI staining based flow cytometry analysis; format: functional
Summary of the method: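 HT29 cells exposed for 24h, stained with bromodeoxyuridine and propidium iodide, and cell-cycle distribution measured by flow cytometry.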

[13] = target: Homeodomain-interacting protein kinase 2 (Homo sapiens) (UniProt Q9H2X6); assay: Inhibition of human HIPK2 assessed as remaining activity at 10 uM in presence of ATP by radiometric kinase assay relative to control
[14] = target: MAP kinase-activated protein kinase 2 (Homo sapiens) (UniProt P49137); assay: Inhibition of human MAPKAP-K2 assessed as remaining activity at 10 uM in presence of ATP by radiometric kinase assay relative to control
Chain of MAP kinase-activated protein kinase 2 (Homo sapiens) (P49137 whole entry, looked up): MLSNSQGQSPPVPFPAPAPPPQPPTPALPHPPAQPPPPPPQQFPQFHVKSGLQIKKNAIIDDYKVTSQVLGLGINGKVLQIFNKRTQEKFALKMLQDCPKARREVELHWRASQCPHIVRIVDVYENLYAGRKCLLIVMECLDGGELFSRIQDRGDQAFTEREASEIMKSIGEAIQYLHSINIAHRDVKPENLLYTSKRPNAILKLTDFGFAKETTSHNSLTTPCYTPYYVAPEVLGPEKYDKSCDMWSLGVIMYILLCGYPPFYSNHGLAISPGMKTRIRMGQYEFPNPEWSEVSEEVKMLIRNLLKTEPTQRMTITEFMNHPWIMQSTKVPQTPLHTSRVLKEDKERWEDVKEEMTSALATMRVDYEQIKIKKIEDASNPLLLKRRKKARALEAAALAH

[15] = target: Serine/threonine-protein kinase PAK 6 (Homo sapiens) (UniProt Q9NQU5); assay: Inhibition of human PAK6 assessed as remaining activity at 10 uM in presence of ATP by radiometric kinase assay relative to control
Chain of Serine/threonine-protein kinase PAK 6 (Homo sapiens) (Q9NQU5 whole entry, looked up): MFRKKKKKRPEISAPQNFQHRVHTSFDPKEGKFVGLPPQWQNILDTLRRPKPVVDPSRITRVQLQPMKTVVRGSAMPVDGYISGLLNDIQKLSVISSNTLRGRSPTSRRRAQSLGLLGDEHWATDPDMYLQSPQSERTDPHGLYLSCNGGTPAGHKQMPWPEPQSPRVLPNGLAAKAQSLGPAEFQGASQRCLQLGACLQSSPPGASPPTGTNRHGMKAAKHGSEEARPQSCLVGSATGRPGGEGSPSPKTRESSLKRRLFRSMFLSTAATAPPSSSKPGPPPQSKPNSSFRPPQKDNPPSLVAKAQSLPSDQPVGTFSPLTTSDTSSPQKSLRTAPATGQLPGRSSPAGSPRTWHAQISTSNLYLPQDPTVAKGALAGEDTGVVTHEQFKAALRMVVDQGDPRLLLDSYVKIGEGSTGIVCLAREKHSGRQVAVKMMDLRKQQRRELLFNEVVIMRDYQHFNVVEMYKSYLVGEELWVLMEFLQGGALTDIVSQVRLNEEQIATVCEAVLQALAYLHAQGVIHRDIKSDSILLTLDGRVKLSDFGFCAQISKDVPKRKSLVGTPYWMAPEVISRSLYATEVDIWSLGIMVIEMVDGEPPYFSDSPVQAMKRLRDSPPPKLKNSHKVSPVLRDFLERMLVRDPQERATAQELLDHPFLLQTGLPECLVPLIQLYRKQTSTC

[16] = target: Ephrin type-B receptor 1 (Homo sapiens) (UniProt P54762); assay: Inhibition of human EPH-B1 assessed as remaining activity at 10 uM in presence of ATP by radiometric kinase assay relative to control
Chain of Ephrin type-B receptor 1 (Homo sapiens) (P54762 whole entry): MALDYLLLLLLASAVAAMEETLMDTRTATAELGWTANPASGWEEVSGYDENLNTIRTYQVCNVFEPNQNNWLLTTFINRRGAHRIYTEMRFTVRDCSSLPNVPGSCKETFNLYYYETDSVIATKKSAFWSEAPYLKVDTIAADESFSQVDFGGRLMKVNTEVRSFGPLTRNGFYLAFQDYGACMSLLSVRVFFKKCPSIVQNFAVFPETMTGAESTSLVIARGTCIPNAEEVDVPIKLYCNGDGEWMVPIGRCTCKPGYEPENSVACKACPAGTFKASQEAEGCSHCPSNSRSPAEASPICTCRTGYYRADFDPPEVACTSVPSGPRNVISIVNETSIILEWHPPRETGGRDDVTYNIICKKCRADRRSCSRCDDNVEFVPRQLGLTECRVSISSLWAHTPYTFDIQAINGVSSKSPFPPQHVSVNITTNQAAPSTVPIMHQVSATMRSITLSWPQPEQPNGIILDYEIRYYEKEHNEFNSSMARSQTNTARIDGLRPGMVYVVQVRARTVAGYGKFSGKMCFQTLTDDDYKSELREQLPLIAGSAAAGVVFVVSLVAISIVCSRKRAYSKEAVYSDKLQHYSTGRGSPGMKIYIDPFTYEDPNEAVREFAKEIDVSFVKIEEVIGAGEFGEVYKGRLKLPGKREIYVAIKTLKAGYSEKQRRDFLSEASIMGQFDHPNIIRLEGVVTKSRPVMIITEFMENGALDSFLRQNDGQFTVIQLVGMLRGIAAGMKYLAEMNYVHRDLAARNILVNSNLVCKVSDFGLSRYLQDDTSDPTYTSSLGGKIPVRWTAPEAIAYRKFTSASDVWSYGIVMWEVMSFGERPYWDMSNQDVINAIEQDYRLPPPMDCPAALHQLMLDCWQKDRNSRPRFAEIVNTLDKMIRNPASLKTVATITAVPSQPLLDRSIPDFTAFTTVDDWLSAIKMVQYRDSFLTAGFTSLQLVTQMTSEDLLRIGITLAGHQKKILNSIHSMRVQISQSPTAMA

[17] = AUC (0 to t) in BALB/C mouse spleen at 10 mg/kg, iv by LC/MS-MS analysis; format: ADME, organism-based
[18] = target: Mitogen-activated protein kinase kinase kinase 9 (Homo sapiens) (UniProt P80192); assay: Inhibition of human MLK1 assessed as remaining activity at 10 uM in presence of ATP by radiometric kinase assay relative to control
[19] = target: High affinity nerve growth factor receptor (Homo sapiens) (UniProt P04629); assay: Inhibition of human TrkA assessed as remaining activity at 10 uM in presence of ATP by radiometric kinase assay relative to control
Chain of High affinity nerve growth factor receptor (Homo sapiens) (P04629 33-796 limits assumed): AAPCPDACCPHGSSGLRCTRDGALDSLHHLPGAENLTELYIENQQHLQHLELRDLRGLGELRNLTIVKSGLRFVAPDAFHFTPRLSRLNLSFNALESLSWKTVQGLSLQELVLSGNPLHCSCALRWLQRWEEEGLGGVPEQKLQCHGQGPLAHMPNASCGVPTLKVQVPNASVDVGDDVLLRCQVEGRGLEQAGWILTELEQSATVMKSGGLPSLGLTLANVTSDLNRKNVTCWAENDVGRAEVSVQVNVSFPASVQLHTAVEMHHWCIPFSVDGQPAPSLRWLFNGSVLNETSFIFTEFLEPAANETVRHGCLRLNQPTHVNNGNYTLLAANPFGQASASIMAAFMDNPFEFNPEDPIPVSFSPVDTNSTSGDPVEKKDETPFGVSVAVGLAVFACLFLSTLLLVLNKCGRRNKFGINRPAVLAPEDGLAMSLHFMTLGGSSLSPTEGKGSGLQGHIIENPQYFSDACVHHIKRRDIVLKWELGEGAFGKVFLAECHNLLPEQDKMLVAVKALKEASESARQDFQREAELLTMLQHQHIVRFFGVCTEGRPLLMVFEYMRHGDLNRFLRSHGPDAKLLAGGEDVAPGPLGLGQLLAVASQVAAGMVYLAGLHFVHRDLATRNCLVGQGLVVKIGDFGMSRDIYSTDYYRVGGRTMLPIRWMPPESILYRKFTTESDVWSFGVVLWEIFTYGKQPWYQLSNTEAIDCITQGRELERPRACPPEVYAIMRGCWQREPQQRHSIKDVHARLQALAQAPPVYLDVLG

[20] = target: Misshapen-like kinase 1 (Homo sapiens) (UniProt Q8N4C8); assay: Inhibition of human MINK1 assessed as remaining activity at 10 uM in presence of ATP by radiometric kinase assay relative to control
[21] = Toxicity in Emu-Myc driven transgenic mouse transplant model of B-cell lymphoma assessed as reduction in weight of bone marrow at 150 mg/kg, po administered for 9 days; format: organism-based; settings: in vivo, 216 h, time 9 day
[22] = target: Serine/threonine-protein kinase BRSK1 (Homo sapiens, UniProt Q8TDC3); assay: Inhibition of human BRSK1 by FRET based Z-LYTE kinase assay
Mus musculus [23] = assay: In vivo inhibition of CHK1 in CRTac:Ncr-Fox1 mouse xenografted with human HT-29 cells assessed as reduction of phosphorylation of CHK1 on S296 at 100 mg/kg, po administered for 24 hrs by Western blotting analysis; format: functional, organism-based
Summary of the method: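 HT29 s.c. xenografts in female athymic nude mice. Single gemcitabine dose 100mg/kg i.v. on day 0, then one inhibitor dose 50 or 100mg/kg p.o. (DPTW vehicle) 24h later. Tumors taken 24h after the last dose, western blotted, and signals quantified by normalizing to GAPDH.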

[24] = target: Mitogen-activated protein kinase 12 (Homo sapiens) (UniProt P53778); assay: Inhibition of human p38g MAPK assessed as remaining activity at 10 uM in presence of ATP by radiometric kinase assay relative to control
[25] = target: T1, Ribosomal protein S6 kinase alpha-1; assay: Inhibition of human RSK1 by 33P radiometric kinase assay
[26] = target: Ephrin type-B receptor 3 (Homo sapiens) (UniProt P54753); assay: Inhibition of human EPH-B3 assessed as remaining activity at 10 uM in presence of ATP by radiometric kinase assay relative to control

Activity [1]: 19%
inhibition [2]: 94%
Activity [3]: 7%
Activity [6]: 53%
Activity [7]: 98%
Activity [8]: 81%
Activity [10]: 102%
Activity [11]: 93%
Activity [12]: 21%
Activity [13]: 92%
Activity [14]: 94%
Activity [15]: 77%
Activity [16]: 111%
AUC(0-t) [17]: 262 µM·h
Activity [18]: 75%
Activity [19]: 31%
Activity [20]: 44%
IC50 [22]: 1.66 µM
Activity [24]: 95%
IC50 [25]: 0.362 µM
Activity [26]: 93%
SMILES: N#Cc1cnc(Nc2cc(NC[C@H]3CNCCO3)c(C(F)(F)F)cn2)cn1 [SRA-737]
Activity [4]: 98%
Activity [5]: Toxic
Activity (Mus musculus [9]): Active
Activity (HT-29): Active
Activity [21]: Toxic
Activity (Mus musculus [23]): Active
